Measured values reported in publication PMC4381552 (Cell reports, 2014).

Tests used:
[1] = target: wild-type (WT) hSTING (Homo sapiens, UniProt Q86WV6, H232R); test: ITC binding of DMXAA to STING CTD; conditions: 25°C
[2] = target: hSTING^group1 (aa 140-379) (Homo sapiens, UniProt Q86WV6, E174G/H185L/H232R/L189M/Q196R/R191S/T181M/V194G/Y182F/Y186H); test: ITC binding of DMXAA to STING CTD; conditions: 25°C
[3] = target: hSTING^group3 (Homo sapiens, UniProt Q86WV6, A300E/A302V/D297E/H232R/Q276K/Q306R/S275A/Y274D); test: ITC binding of DMXAA to STING CTD; conditions: 25°C
[4] = target: hSTING^group4 (Homo sapiens, UniProt Q86WV6, A350V/E362R/E369D/F378L/G344N/H232R/K347M/K370Q/L346P/M357L/S345A/S353P/S379I/T354P/T356V/V343M/V351A); test: ITC binding of DMXAA to STING CTD; conditions: 25°C
[5] = target: hSTING^group2 (Homo sapiens, UniProt Q86WV6, D237N/G230I/H232R/I244V/K224M/L222R/T229N); test: IFN-β luciferase reporter assay in transfected 293T cells; assay type: cell-based; conditions: 0.18 mM DMXAA (50 μg/ml), 12 hr
[6] = target: hSTING^group134 (Homo sapiens, UniProt Q86WV6, A300E/A302V/A350V/D297E/E174G/E362R/E369D/F378L/G344N/H185L/H232R/K347M/K370Q/L189M/L346P/M357L/Q196R/Q276K/Q306R/R191S/S275A/S345A/S353P/S379I/T181M/T354P/T356V/V194G/V343M/V351A/Y182F/Y186H/Y274D); test: IFN-β luciferase reporter assay in transfected 293T cells; assay type: cell-based; conditions: 0.18 mM DMXAA (50 μg/ml), 12 hr, versus hSTING^group1234
In short: (§1)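 HEK293T cells were reverse-transfected with full-length STING plasmids, expressed at moderate levels, plus IFN-β reporter constructs. […] Luciferase was read 12 hr later. Gaussia luciferase was normalized to constitutive firefly luciferase. Values are means of triplicates + SEM, representative of three independent experiments.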

[7] = target: hSTING Q266I (Homo sapiens, UniProt Q86WV6, H232R/Q266I); test: as above; assay type: cell-based; conditions: 0.18 mM DMXAA, 12 hr
In short: as §1

[8] = target: hSTING Q266L (Homo sapiens, UniProt Q86WV6, H232R/Q266L); test: as above; assay type: cell-based; conditions: 0.18 mM DMXAA, 12 hr
In short: as §1

[9] = target: hSTING G166S (Homo sapiens, UniProt Q86WV6, G166S/H232R); test: as above; assay type: cell-based; conditions: 0.18 mM DMXAA, 12 hr
In short: as §1

[10] = target: hSTING I235L (Homo sapiens, UniProt Q86WV6, H232R/I235L); test: as above; assay type: cell-based; conditions: 0.18 mM DMXAA, 12 hr
In short: as §1

[11] = target: hSTING Q266V (Homo sapiens, UniProt Q86WV6, H232R/Q266V); test: as above; assay type: cell-based; conditions: 0.18 mM DMXAA, 12 hr
In short: as §1

[12] = target: WT hSTING (Homo sapiens, UniProt Q86WV6, H232R); test: Cytokine/chemokine induction in STING^Gt/Gt BMDCs reconstituted with hSTING; assay type: cell-based; conditions: 50 µg/ml DMXAA, 3 hr, real-time PCR
In short: (§2)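 STING-deficient BMDCs were derived from STINGGt/Gt mouse bone marrow cultured with GM-CSF for 10 days and plated at 1 × 10^6 cells/well. They were infected with retroviruses expressing hSTING variants, and hSTING levels were checked by western blot. […] IFNB1, CXCL10, CCL5 and IL-6 mRNA were measured by real-time PCR. Data are means ± SEM (n = 3) from one of two experiments.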

[13] = target: hSTING^G230I (Homo sapiens, UniProt Q86WV6, G230I/H232R); test: as above; assay type: cell-based; conditions: 50 µg/ml DMXAA, 3 hr, real-time PCR
In short: as §2

[14] = target: hSTING^S162A/Q266I (Homo sapiens, UniProt Q86WV6, H232R/Q266I/S162A); test: as above; assay type: cell-based; conditions: 50 µg/ml DMXAA, 3 hr, real-time PCR
In short: as §2

[15] = target: hSTING^S162A/G230I/Q266I (Homo sapiens, UniProt Q86WV6, G230I/H232R/Q266I/S162A); test: as above; assay type: cell-based; conditions: 50 µg/ml DMXAA
In short: as §2

[16] = target: hSTING^S162A (Homo sapiens, UniProt Q86WV6, H232R/S162A); test: as above; assay type: cell-based; conditions: 50 µg/ml DMXAA, 3 hr, real-time PCR
In short: as §2

[17] = tested on: all hSTING alleles with S162A/Q266I double substitution; test: IFN-β luciferase reporter assay in transfected 293T cells; assay type: cell-based, human; conditions: 0.18 mM DMXAA, alleles R232, HAQ, H232, AQ, Q293
In short: as §1

[18] = tested on: non-small-cell lung cancer; conditions: in combination with paclitaxel and carboplatin; ref Lara et al., 2011; cited from earlier work
[19] = ref Tijono et al., 2013; cited from earlier work

hSTING^S162A/G230I/Q266I, sequence (Q86WV6 whole entry S162A/G230I/H232R/Q266I): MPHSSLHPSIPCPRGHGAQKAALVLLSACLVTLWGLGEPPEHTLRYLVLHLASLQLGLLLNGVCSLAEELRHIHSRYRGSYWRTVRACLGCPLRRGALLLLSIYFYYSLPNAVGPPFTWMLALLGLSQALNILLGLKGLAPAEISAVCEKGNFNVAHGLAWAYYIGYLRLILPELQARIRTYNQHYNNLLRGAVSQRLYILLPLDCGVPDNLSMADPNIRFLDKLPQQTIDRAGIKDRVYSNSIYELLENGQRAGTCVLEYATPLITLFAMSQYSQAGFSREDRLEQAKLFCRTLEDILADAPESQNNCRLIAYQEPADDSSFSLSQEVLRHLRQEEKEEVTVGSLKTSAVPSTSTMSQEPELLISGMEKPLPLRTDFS
WT hSTING, sequence (Q86WV6 whole entry H232R): as the sequence (Q86WV6 whole entry S162A/G230I/H232R/Q266I) above, with A162S, I230G, I266Q counted along it
hSTING^S162A/Q266I, sequence (Q86WV6 whole entry S162A/H232R/Q266I): as the sequence (Q86WV6 whole entry S162A/G230I/H232R/Q266I) above, with I230G counted along it
hSTING^S162A, sequence (Q86WV6 whole entry S162A/H232R): as the sequence (Q86WV6 whole entry S162A/G230I/H232R/Q266I) above, with I230G, I266Q counted along it
hSTING^group134, sequence (Q86WV6 1-379 with the stated changes): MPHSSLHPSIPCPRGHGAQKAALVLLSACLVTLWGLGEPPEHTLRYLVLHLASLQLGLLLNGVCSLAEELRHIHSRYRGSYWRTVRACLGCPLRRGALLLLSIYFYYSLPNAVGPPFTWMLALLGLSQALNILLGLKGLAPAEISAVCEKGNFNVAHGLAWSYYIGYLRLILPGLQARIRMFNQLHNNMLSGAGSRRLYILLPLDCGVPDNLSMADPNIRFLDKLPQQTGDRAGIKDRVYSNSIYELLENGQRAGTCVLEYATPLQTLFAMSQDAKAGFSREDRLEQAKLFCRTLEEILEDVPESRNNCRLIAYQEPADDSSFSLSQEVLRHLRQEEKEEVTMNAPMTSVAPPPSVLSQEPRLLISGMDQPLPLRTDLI
hSTING Q266L, sequence (Q86WV6 whole entry H232R/Q266L): as the sequence (Q86WV6 whole entry S162A/G230I/H232R/Q266I) above, with A162S, I230G, I266L counted along it
wild-type (WT) hSTING, sequence (Q86WV6 140-379 H232R): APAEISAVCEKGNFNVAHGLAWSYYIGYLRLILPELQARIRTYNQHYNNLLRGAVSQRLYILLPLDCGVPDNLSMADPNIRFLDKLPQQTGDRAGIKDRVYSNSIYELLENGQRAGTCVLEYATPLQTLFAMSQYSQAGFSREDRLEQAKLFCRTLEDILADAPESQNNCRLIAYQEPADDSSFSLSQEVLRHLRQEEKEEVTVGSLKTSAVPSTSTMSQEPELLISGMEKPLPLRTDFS
hSTING Q266I, sequence (Q86WV6 whole entry H232R/Q266I): as the sequence (Q86WV6 whole entry S162A/G230I/H232R/Q266I) above, with A162S, I230G counted along it
hSTING^group3, sequence (Q86WV6 140-379 H232R/Y274D/S275A/Q276K/D297E/A300E/A302V/Q306R): as the sequence (Q86WV6 140-379 H232R) above, with Y135D, S136A, Q137K, D158E, A161E, A163V, Q167R counted along it
hSTING G166S, sequence (Q86WV6 whole entry G166S/H232R): as the sequence (Q86WV6 whole entry S162A/G230I/H232R/Q266I) above, with A162S, G166S, I230G, I266Q counted along it
hSTING^group1 (aa 140-379), sequence (Q86WV6 140-379 E174G/T181M/Y182F/H185L/Y186H/L189M/R191S/V194G/Q196R/H232R): as the sequence (Q86WV6 140-379 H232R) above, with E35G, T42M, Y43F, H46L, Y47H, L50M, R52S, V55G, Q57R counted along it
hSTING^G230I, sequence (Q86WV6 whole entry G230I/H232R): as the sequence (Q86WV6 whole entry S162A/G230I/H232R/Q266I) above, with A162S, I266Q counted along it
hSTING^group2, sequence (Q86WV6 whole entry L222R/K224M/T229N/G230I/H232R/D237N/I244V): as the sequence (Q86WV6 whole entry S162A/G230I/H232R/Q266I) above, with A162S, L222R, K224M, T229N, D237N, I244V, I266Q counted along it
hSTING I235L, sequence (Q86WV6 whole entry H232R/I235L): as the sequence (Q86WV6 whole entry S162A/G230I/H232R/Q266I) above, with A162S, I230G, I235L, I266Q counted along it
hSTING Q266V, sequence (Q86WV6 whole entry H232R/Q266V): as the sequence (Q86WV6 whole entry S162A/G230I/H232R/Q266I) above, with A162S, I230G, I266V counted along it
hSTING^group4, sequence (Q86WV6 140-379 with the stated changes): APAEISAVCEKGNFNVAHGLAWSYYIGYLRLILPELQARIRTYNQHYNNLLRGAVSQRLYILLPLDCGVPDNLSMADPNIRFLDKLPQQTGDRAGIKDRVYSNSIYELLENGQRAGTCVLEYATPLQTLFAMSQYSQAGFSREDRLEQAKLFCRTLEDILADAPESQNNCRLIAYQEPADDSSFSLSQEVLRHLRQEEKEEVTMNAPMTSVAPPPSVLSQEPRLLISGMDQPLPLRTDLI

## Cc1ccc2c(=O)c3cccc(CC(=O)O)c3oc2c1C [DMXAA, 5,6-dimethylxanthenone-4-acetic acid]
[1]
  binding to DMXAA: no detectable binding
[2]
  binding to DMXAA: no detectable binding
[3]
  binding to DMXAA: no detectable binding
[4]
  binding to DMXAA: no detectable binding
[5]
  IFN-β reporter response: showed responsiveness to DMXAA
[6]
  IFN-β reporter response: strongly diminished DMXAA activation
[7]
  IFN-β induction: conferred DMXAA sensitivity
[8]
  IFN-β induction: less pronounced gain
[9]
  IFN-β induction: showed no effects
[10]
  IFN-β induction: showed no effects
[11]
  IFN-β induction: showed no effects
[12]
  IFN-β mRNA upregulation: did not induce the upregulation
[13]
  increase in IFN-β mRNA levels: 2.6 fold
[14]
  increase in IFN-β mRNA levels: 3.1 fold
[15]; 3 hr, real-time PCR
  increase in IFN-β mRNA levels: 4.2 fold
  upregulation of CXCL10, CCL5, and IL-6 mRNAs: strongest induction among the four mutants
[15]; 18 hr
  CXCL10 production (supernatant, ELISA): highest level of CXCL10 production
[16]
  increase in IFN-β mRNA levels: 2.2 fold
[17]
  DMXAA responsiveness (IFN-β reporter): able to induce DMXAA responsiveness
[18]
  outcome of human phase III trials: failed

## Cc1cccc2oc3c(CC(=O)O)cccc3c(=O)c12 [8-methyl-XAA]
[19]
  activity in human: weak yet human-active

## Cc1ccc2oc3c(CC(=O)O)cccc3c(=O)c2c1 [7-methyl-XAA]
[19]
  activity in human: weak yet human-active
